Assay results published in ChEMBL document CHEMBL1143844, “Biochemical studies on the mechanism of human immunodeficiency virus type 1 reverse transcriptase resistance to 1-(beta-D-dioxolane)thymine triphosphate” (Antimicrob Agents Chemother, 2007).

Assays:
[1] = Inhibition of HIV1 reverse transcriptase 41L/69S-SG/210W/215Y mutant by heteropolymeric DNA polymerase assay; parameters: species or system Human immunodeficiency virus 1
Method in brief: (§1)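 Purified p66/p51 HIV-1 RT, or p66 homodimer for 65R, at 30–100 pM (about 1.5–4.5 mU/well). Plate-bound 18-mer DNA primer on a 50-base 5′-A12-(GTCA)5-3′ DNA template. dATP, dGTP, dCTP and BrdUTP at 1.0 μM each, no ATP. Buffer: HEPES 50 mM pH 7.3, 10 mM MgCl2. Incubation 180 min at 33°C, NaOH dehybridization, anti-BrdU-AP tracer, A405. IC50 from seven inhibitor concentrations, at least two experiments in duplicate.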

[2] = Inhibition of HIV1 pNL4-3 reverse transcriptase 115F mutant by heteropolymeric DNA polymerase assay; parameters: species or system Human immunodeficiency virus 1; method in brief: as §1
[3] = Inhibition of HIV1 reverse transcriptase wild type HXB2(a) by heteropolymeric DNA polymerase assay; parameters: species or system Human immunodeficiency virus 1
Method in brief: (§2)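 Heteropolymeric assay without ATP: plate-bound 18-mer DNA primer (~110 nM) with 50-mer 5′-A12-(GTCA)5 template (190 nM). dATP, dGTP, dCTP and BrdUTP at 1.0 μM each, in HEPES 50 mM pH 7.3, MgCl2 10 mM. RT 30–100 pM, 33°C for 180 min, then NaOH dehybridization and anti-BrdU-AP tracer read at 405 nm. IC50 from seven triphosphate concentrations; two to four runs in duplicate.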

[4] = biological target: T1, Human immunodeficiency virus type 1 reverse transcriptase (Human immunodeficiency virus 1, UniProt Q72547); assay: Inhibition of HIV1 pNL4-3 reverse transcriptase wild type pNL4-3 by heteropolymeric DNA polymerase assay; method in brief: as §2
[5] = Inhibition of HIV1 reverse transcriptase 41L/67N/70R/184V/210W/215Y mutant by heteropolymeric DNA polymerase assay; parameters: species or system Human immunodeficiency virus 1; method in brief: as §1
[6] = Inhibition of HIV1 LAI reverse transcriptase 65R mutant in presence of 5 mM ATP by heteropolymeric DNA polymerase assay; parameters: species or system Human immunodeficiency virus 1
Method in brief: (§3)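 Heteropolymeric DNA polymerase assay with ATP added at 5 mM. Purified HIV-1 RT at 30–100 pM acts on a plate-bound DNA primer with a 5′-A12-(GTCA)5-3′ template. dATP, dGTP, dCTP and BrdUTP at 1.0 μM each. Incubation 180 min at 33°C. BrdUMP incorporation read via anti-BrdU-AP at 405 nm after NaOH dehybridization. IC50 from seven inhibitor concentrations, at least two experiments in duplicate.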

[7] = biological target: T1, Human immunodeficiency virus type 1 reverse transcriptase; assay: Inhibition of HIV1 LAI reverse transcriptase wild type in presence of 5 mM ATP by heteropolymeric DNA polymerase assay
Method in brief: (§4)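 Heteropolymeric DNA assay with 5 mM ATP added: immobilized 18-mer primer, 5′-A12-(GTCA)5 50-mer template, dATP/dGTP/dCTP/BrdUTP at 1.0 μM each, HEPES 50 mM pH 7.3, MgCl2 10 mM. RT 30–100 pM, incubated at 33°C for 180 min. NaOH strand separation, then anti-BrdU-AP detection at 405 nm. IC50 fitted from seven inhibitor concentrations; two to four runs in duplicate.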

[8] = biological target: T1, Human immunodeficiency virus type 1 reverse transcriptase; assay: Inhibition of HIV1 LAI reverse transcriptase wild type LAI by heteropolymeric DNA polymerase assay; method in brief: as §2
[9] = Inhibition of HIV1 reverse transcriptase 41L/69S-SG/210W/215Y mutant in presence of 5 mM ATP by heteropolymeric DNA polymerase assay; parameters: species or system Human immunodeficiency virus 1; method in brief: as §3
[10] = biological target: T1, Human immunodeficiency virus type 1 reverse transcriptase; assay: Inhibition of HIV1 pNL4-3 reverse transcriptase wild type pNL4-3 in presence of 5 mM ATP by heteropolymeric DNA polymerase assay; method in brief: as §4
[11] = Inhibition of HIV1 reverse transcriptase 75I/77L/116Y/151M/184V mutant by heteropolymeric DNA polymerase assay; parameters: species or system Human immunodeficiency virus 1; method in brief: as §1
[12] = Inhibition of HIV1 reverse transcriptase 75I/77L/116Y/151M/184V mutant in presence of 5 mM ATP by heteropolymeric DNA polymerase assay; parameters: species or system Human immunodeficiency virus 1; method in brief: as §3
[13] = Inhibition of HIV1 reverse transcriptase 184V mutant by heteropolymeric DNA polymerase assay; parameters: species or system Human immunodeficiency virus 1; method in brief: as §1
[14] = Inhibition of HIV1 reverse transcriptase 75I/77L/116Y/151M mutant in presence of 5 mM ATP by heteropolymeric DNA polymerase assay; parameters: species or system Human immunodeficiency virus 1; method in brief: as §3
[15] = Inhibition of HIV1 reverse transcriptase 184V mutant in presence of 5 mM ATP by heteropolymeric DNA polymerase assay; parameters: species or system Human immunodeficiency virus 1; method in brief: as §3
[16] = Inhibition of HIV1 reverse transcriptase 41L/67N/70R/184V/210W/215Y mutant in presence of 5 mM ATP by heteropolymeric DNA polymerase assay; parameters: species or system Human immunodeficiency virus 1; method in brief: as §3
[17] = Inhibition of HIV1 reverse transcriptase 41L/67N/70R/210W/215Y mutant by heteropolymeric DNA polymerase assay; parameters: species or system Human immunodeficiency virus 1; method in brief: as §1
[18] = Inhibition of HIV1 pNL4-3 reverse transcriptase 115F mutant in presence of 5 mM ATP by heteropolymeric DNA polymerase assay; parameters: species or system Human immunodeficiency virus 1; method in brief: as §3
[19] = Inhibition of HIV1 LAI reverse transcriptase 65R mutant by heteropolymeric DNA polymerase assay; parameters: species or system Human immunodeficiency virus 1; method in brief: as §1
[20] = Inhibition of HIV1 reverse transcriptase 75I/77L/116Y/151M mutant by heteropolymeric DNA polymerase assay; parameters: species or system Human immunodeficiency virus 1; method in brief: as §1
[21] = Inhibition of HIV1 reverse transcriptase 41L/69S-SG/184V/210W/215Y mutant by heteropolymeric DNA polymerase assay; parameters: species or system Human immunodeficiency virus 1; method in brief: as §1
[22] = Inhibition of HIV1 reverse transcriptase wild type HXB2(a) in presence of 5 mM ATP by heteropolymeric DNA polymerase assay; parameters: species or system Human immunodeficiency virus 1; method in brief: as §4
[23] = Inhibition of HIV1 reverse transcriptase 41L/69S-SG/184V/210W/215Y mutant in presence of 5 mM ATP by heteropolymeric DNA polymerase assay; parameters: species or system Human immunodeficiency virus 1; method in brief: as §3

Row | SMILES | IC50 [3] [nM] | IC50 [5] [nM] | IC50 [6] [nM] | IC50 [7] [nM] | IC50 [8] [nM] | IC50 [9] [nM] | IC50 [11] [nM] | IC50 [12] [nM] | IC50 [13] [nM] | IC50 [14] [nM] | IC50 [15] [nM] | IC50 [16] [nM] | IC50 [17] [nM] | IC50 [19] [nM] | IC50 [20] [nM] | IC50 [21] [nM] | IC50 [22] [nM] | IC50 [23] [nM] | also measured
1 | Nc1nc(=O)c2ncn([C@H]3C=C[C@@H](COP(=O)(O)OP(=O)(O)OP(=O)(O)O)C3)c2[nH]1 [CARBOVIR 5'-TRIPHOSPHATE, (-)-] | 1100 | 2700 | 5500 | 900 | 680 | 5100 | 54000 | 18000 | 5500 | 11000 | 8400 | 4500 | 900 | 5000 | 6600 | 3400 | 1500 | 6400 | IC50 [1]: 900 nM; IC50 [2]: 2600 nM; IC50 [4]: 1200 nM; IC50 [10]: 1800 nM; IC50 [18]: 3600 nM
2 | Nc1nc2c(ncn2[C@H]2CO[C@@H](COP(=O)(O)OP(=O)(O)OP(=O)(O)O)O2)c(=O)[nH]1 | 120 | 140 | 1300 | 200 | 180 | 340 | 7200 | 2400 | 200 | 1200 | 200 | 190 | 110 | 620 | 2500 | 140 | 150 | 260 | –
